# Rev-RRE block: disrupts HIV-1 Rev binding to RRE RNA | actives 0.79% (n = 97,000) | Rev peptide-RRE RNA binding, FRET | P05866 | inhibition, % at 8 µM;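 active = inhibition above the screen-wide mean plus 3 SD, cut at about 35% in these data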;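 also: 0% = median DMSO wells and 100% = median Neomycin B control wells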
#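 Assay system: Rev peptide and RRE RNA, both fluorescently labelled; times: 5 min preincubation and 15 min binding, 25 °C; detection: FRET, ex 480 nm, em 540 and 671 nm; read-out basis: % inhibition from 671/540 nm acceptor-to-donor ratio, scaled between controls; benchmarks: DMSO low control, neomycin B high control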
# LYP inh 2: LYP (human) phosphatase inhibition; recombinant LYP catalytic domain, DiFMUP fluorescence; inhibition, % at 2 µM; actives 0.21% (n = 96,000);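 active = inhibition at 2 µM at or above a set limit, the screen mean plus 3 SD, cut at about 24% in these data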;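 also: 0% = DMSO with enzyme and 100% = enzyme fully blocked by orthovanadate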
# PLK1 inh: blocks human PLK1 kinase activity; recombinant PLK1 kinase, TR-FRET peptide phosphorylation; inhibition, % at 10 µM; actives 0.53% (n = 97,000); AID 619;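 active = inhibition of 50% or more in the single-concentration screen; inactive = inhibition below 50%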;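 also: 0% = DMSO max control and 100% = H-89 dihydrochloride min control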
# EphB4 antag: antagonists of human EphB4-ephrin-B2 interaction | inhibition, % at 7 µM | EphB4 LBD / TNYL-RAW-Alexa532 peptide, fluorescence polarization | actives 0.15% (n = 97,000);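 active = inhibition above the screen-wide mean inhibition plus 3 SD, cut at about 15% in these data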;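 also: 0% = DMSO wells and 100% = excess unlabeled TNYL-RAW peptide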
# Target sequence (P54760 whole entry, looked up, the tested form may be a part): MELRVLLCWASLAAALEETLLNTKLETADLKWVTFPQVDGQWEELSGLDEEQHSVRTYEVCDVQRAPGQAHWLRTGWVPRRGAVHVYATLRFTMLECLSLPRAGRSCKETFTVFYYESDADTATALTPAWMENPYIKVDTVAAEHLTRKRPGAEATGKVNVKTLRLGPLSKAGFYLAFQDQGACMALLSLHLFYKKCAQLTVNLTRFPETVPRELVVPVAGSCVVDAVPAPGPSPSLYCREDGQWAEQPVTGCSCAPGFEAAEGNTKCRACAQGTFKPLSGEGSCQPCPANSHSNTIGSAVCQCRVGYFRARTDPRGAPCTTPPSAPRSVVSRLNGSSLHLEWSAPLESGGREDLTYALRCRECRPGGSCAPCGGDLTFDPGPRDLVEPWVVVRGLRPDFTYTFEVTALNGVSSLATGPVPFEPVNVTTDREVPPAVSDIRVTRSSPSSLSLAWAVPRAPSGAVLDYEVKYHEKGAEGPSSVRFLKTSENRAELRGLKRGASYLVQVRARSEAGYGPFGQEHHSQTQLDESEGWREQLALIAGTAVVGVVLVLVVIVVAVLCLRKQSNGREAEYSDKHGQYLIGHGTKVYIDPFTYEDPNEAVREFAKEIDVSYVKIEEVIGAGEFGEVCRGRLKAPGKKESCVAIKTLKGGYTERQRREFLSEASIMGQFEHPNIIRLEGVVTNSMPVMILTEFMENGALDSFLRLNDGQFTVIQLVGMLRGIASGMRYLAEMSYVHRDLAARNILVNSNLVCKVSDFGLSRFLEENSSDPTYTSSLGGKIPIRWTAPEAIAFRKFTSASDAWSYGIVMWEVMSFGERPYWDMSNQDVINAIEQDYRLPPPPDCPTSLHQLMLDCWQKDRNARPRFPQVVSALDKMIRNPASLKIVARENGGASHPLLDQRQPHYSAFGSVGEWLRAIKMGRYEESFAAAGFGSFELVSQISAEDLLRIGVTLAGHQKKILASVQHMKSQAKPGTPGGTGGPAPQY
# LYP act: increases human PTPN22 phosphatase activity; AID 697; recombinant LYP, DiFMUP fluorescence; 0 = plate median, 100 = signal doubled; activation, % at 2 µM; actives 0.11% (n = 96,000);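 active = activation at 2 µM above a set limit, the mean plus 5 SD, cut at about 37% in these data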
# PLK1 PBD inh: Plk1 (human) PBD binding inhibition; Plk1 PBD phosphopeptide binding, fluorescence polarization; inhibition, %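 (tested at about 20 µM)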; actives 0.13% (n = 97,000); in the data active = inhibition above about 34%, passing the limit was not always enough
# * hit, by the source's call; / = no result shown; [ ] = dose if it differs, or a comment. The list is not random: actives were taken first. Their share in the collection is about 2%.
SMILES,Rev-RRE block,LYP inh 2,PLK1 inh,EphB4 antag,LYP act,PLK1 PBD inh
Cc1[nH]c2ccccc2c1SCCN,1,-4,-20,-7,1,0
O=[N+]([O-])c1ccccc1-c1ccc(/C=N/n2cnnc2)o1,5,2,-7,-9,0,-7
CCOC(=O)c1c(NC(=O)C(F)(OC)C(F)(F)F)sc2c1CCN(C)C2 (stereo not given),56*,-11,-12,0,8,-4
COc1cc2cc(/C=C/C(=O)c3ccco3)c(Cl)nc2cc1OC,79*[fluorescence artefact?],8,-27,9,-6,-30
COc1nnc(-c2ccc(N3CCOCC3)c(NC(=O)c3ccco3)c2)c2ccccc12,0,-12,-10,3,6,12
CCN1c2ccccc2NC2C1C(C(C)=O)C(=O)N2c1ccc(Cl)cc1 (stereo not given),50*,-3,-14,5,0,-11
COc1cc2c(cc1OC)C1=C(C#N)CN(CC(=O)O)CN1CC2,16,/,61*,4,/,28
O=C(CSc1nnc2scc(-c3ccccc3)n12)c1ccc2c(c1)OCCO2,6,/,59*,-9,/,-26
CN1CC=C2C(C#N)=C(N)C(C#N)(C#N)[C@H](c3ccoc3)[C@H]2C1,42*,-3,16,-4,2,-32
CC(C)(C(=O)c1ccccc1)/[N+]([O-])=C/c1ccc(F)cc1,4,-6,-4,0,8,3
O=C(Nc1ccccc1)Nc1nncs1,5,-5,-3,-1,3,-17
CCOc1ccc(C(=O)NCCn2cc(SCC(=O)Nc3cc(C)on3)c3ccccc32)cc1,6,-4,-1,-1,4,-20
CCCC1=NN2C(=N)/C(=C\c3ccc(SCc4ccco4)o3)C(=O)N=C2S1,36*,20,-48,-14,-19,-38
COCCN(C(=O)COc1ccccc1)c1nnc(-c2cccnc2)s1,4,0,-13,-9,2,-18
CCn1c(C)nc2cc(C(=O)NNS(=O)(=O)c3c(C)c(C)cc(C)c3C)ccc21,10,5,-11,7,-5,-17
Cc1cccc(CS(=O)(=O)Cc2ccc(C(=O)NCc3ccco3)o2)c1,12,0,-12,0,-3,-2
Cc1cccn2c(=O)c(C=NCc3ccccc3)c(NCCO)nc12,5,-2,-11,0,-1,-19
Nc1c(C(=O)Nc2ccc(F)cc2)sc2nc(-c3ccco3)ccc12,46*,2,-6,4,-4,5
O=C(Nc1ccc(F)cc1F)N1CCN(C/C=C/c2ccccc2)CC1,5,-1,-6,0,-2,-10
NC(=S)Nc1cccc2cc3ccccc3cc12,102*[fluorescence artefact?],-1,1,-7,4,-12
COC(=O)Cc1c(C)nc2nc(NCc3c(F)cccc3Cl)[nH]n2c1=O,3,4,-9,-4,-7,18
Nc1c(C(=O)Nc2nccs2)sc2nc(-c3cccs3)cc(C(F)(F)F)c12,104*[fluorescence artefact?],7,-37,2,-11,-10
CCOc1ccc2cc(S(=O)(=O)N3CCN(C)CC3)ccc2c1,7,-4,-9,-2,5,-34
COc1ccc(/C(=N\O)c2ncc(C(F)(F)F)cc2Cl)cc1,4,7,-7,1,-6,9
CC(C)c1nc2n[nH]c(N)c2c2c1CCCC2,10,0,66*,2,0,-11
SMILES,Rev-RRE block,LYP inh 2,PLK1 inh,EphB4 antag,LYP act,PLK1 PBD inh
Cc1csc(NC(=O)CSc2nc(C(C)C)nc3c2c(=O)n(C)c(=O)n3C)n1,8,/,66*,0,/,12
C=C(Cl)COc1ccc2c(C)cc(=O)oc2c1,-4,4,8,-5,0,-16
Cc1ccc(-c2cc(C(=O)N3CCCc4ccccc43)c3ccccc3n2)cc1,4,2,-11,4,-3,13
CCOC(=O)NC(Nc1nnc(SCC)s1)(C(F)(F)F)C(F)(F)F,8,-11,-9,1,10,10
Cc1ccc(CSc2nnc(-c3ccccc3N)c(=O)[nH]2)cc1,1,29*,2,-3,-30,-9
CCOc1ccc(NC(=O)C2CCN(C(=O)NC3CCCCC3)CC2)cc1,2,1,52*,-3,-2,-7
Brc1ccc(C2=CC(c3cccs3)n3ncnc3N2)cc1 (stereo not given),135*[fluorescence artefact?],7,19,6,-4,-123
N=c1n(CCN2CCCCC2)c2ccccc2n1CC(O)c1ccc(Cl)c(Cl)c1 (stereo not given),5,0,63*,-4,-4,-13
Cc1cccc(OCc2nc(C#N)c(N3CC(C)CC(C)C3)o2)c1 (stereo not given),13,/,61*,1,/,9
Cc1cc(C)n(-c2ccc(OCC(=O)O)nn2)n1,5,-10,-16,4,14,-7
CC(C)(C)C(=O)c1sc2nc(-c3cccs3)cc(C(F)(F)F)c2c1N,79*[fluorescence artefact?],-10,-11,-1,11,-22
COc1cccc(-c2cn3nc(C)c(C)nc3n2)c1,40*,-10,-9,0,9,-19
Cc1ccc(S(=O)(=O)Nc2cccc(C(=O)Nc3cc(C)ccn3)c2)cc1,6,3,-11,3,-5,20
Cc1cc(C)nc(-n2nc(C)c(C3(O)C(=O)Nc4ccc(F)cc43)c2N)n1 (stereo not given),11,11,-3,-4,-11,-4
COc1cc(C(=O)N/N=C\c2ccccc2)c([N+](=O)[O-])c(OC)c1OC,-5,-12,-5,-2,12,-4
CCN(CC)c1ccc(N2C(=O)/C(=C/c3cccs3)SC2=S)cc1,5,-4,-7,-5,1,-22
CCC(C)N1C(=O)/C(=C/c2c(NCCCOC(C)C)nc3c(C)cccn3c2=O)SC1=S (stereo not given),126*[fluorescence artefact?],10,-66,-8,-8,-65
Cc1cccc(N2CCN(C(=O)c3cc4ccccc4oc3=O)CC2)c1C,7,-8,-11,-9,7,-4
CN1CCc2c(sc3c2C(=O)NC(c2cccs2)N3)C1 (stereo not given),67*,1,10,1,-4,-7
CCC(=S)/C=C1\Sc2ccccc2N1CCCS(=O)(=O)O,7,-1,-6,2,4,14
COc1ccc(OC)c(C2C3CN(C(C)C)CC=C3C(C#N)=C(N)C2(C#N)C#N)c1 (stereo not given),82*,-2,-7,4,1,-36
Cn1cnnc1SCC(=O)Nc1sc2c(c1C#N)CCCCC2,17,11,-6,6,-8,17
Cc1cc(C)c2c(N)c(C(=O)Nc3nccs3)sc2n1,-1,2,-15,5,-3,8
O=C(NCc1cn2ccccc2n1)c1ccco1,8,-10,-21,-3,9,-26
CCCCSc1nnc(-c2c[nH]c3ccccc23)n1C,7,/,69*,2,/,-18
COC(=O)C1=C(C)NC(=O)NC1c1ccsc1 (stereo not given),6,-1,-14,3,-1,16
Cc1nnc(NC(=O)c2sc3nc(-c4cccs4)cc(C(F)(F)F)c3c2N)s1,99*[fluorescence artefact?],-5,-42,0,3,-104

# Screening data: PubChem, several laboratories
